Screening data as filed in PubChem BioAssay.
OX1R antag-1 = antagonists of human orexin 1 receptor; AID 434989; O43613; CHO/OX1R cells, Fluo-8 calcium fluorescence, orexin A; inhibition, % at 5 µM; 330,000 compounds, 0.43% hits;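 active = inhibition above its plate's threshold, mean inhibition of all tested compounds on the plate plus 3 SD, cut at about 37% in these data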;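 also: 0% = orexin A challenge wells and 100% = SB-334867-A antagonist wells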
Target sequence (O43613 whole entry, looked up): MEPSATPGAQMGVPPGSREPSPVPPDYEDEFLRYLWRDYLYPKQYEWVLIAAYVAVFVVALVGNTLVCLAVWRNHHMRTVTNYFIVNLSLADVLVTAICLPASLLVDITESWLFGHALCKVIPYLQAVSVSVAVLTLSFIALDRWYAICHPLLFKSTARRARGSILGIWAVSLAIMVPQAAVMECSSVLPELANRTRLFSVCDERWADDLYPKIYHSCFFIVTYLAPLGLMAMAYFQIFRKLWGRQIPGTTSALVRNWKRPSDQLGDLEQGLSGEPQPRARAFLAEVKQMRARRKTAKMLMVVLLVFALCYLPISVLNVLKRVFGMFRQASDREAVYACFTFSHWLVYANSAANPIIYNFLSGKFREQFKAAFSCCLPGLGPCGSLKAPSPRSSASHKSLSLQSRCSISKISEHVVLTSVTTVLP
GalR3 antag = antagonists of human GalR3. HEK293 GalR3-CNG cAMP membrane potential fluorescence; galR3 body fused to GalR1 C-terminus. inhibition, % at 3 µM. 360,000 compounds, 0.44% hits;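 active = inhibition above the screen-wide average plus 3 SD, cut at about 13% in these data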;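 also: forskolin and galanin both at EC90 stimulate the cells; cAMP rise reported by CNG channel membrane potential dye signal; 0% = forskolin plus galanin with DMSO and 100% = forskolin alone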
GPR7 antagonist = antagonists of human GPR7 (neuropeptides B/W receptor 1). 290,000 compounds, 1.1% hits. GPR7-expressing cells, fluorescence antagonist assay. P48145. AID 1861. inhibition, % at 4.4 µM; in the data active = inhibition above about 16%, passing the limit was not always enough;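 also: cells stimulated with the agonist NPW; 0% = agonist with vehicle and 100% = vehicle without agonist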
OX1R antag-2 = antagonists of human orexin 1 receptor (OX1R). O43613. OX1R-expressing cells, FRET antagonist read-out. inhibition, % at 6.6 µM. 330,000 compounds, 1.8% hits; in the data active = inhibition mostly above about 38%, no sharp cut-off; inactive = mostly below about 40%;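 also: 0% = agonist challenge alone and 100% = reference antagonist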
CHO parental Ca = signal in parental CHO cells, OX1R antagonist counter-screen; inhibition, % at 5.6 µM; 330,000 compounds, 0.63% hits; AID 463079; parental CHO-K1, ATP-induced calcium, Fluo-8 fluorescence;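 active = inhibition above that plate's mean sample inhibition plus 3 SD, cut at about 26% in these data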;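 also: 0% = ATP-challenged DMSO wells and 100% = DMSO wells without ATP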
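Material: parental CHO cells / Compound: single nominal dose of 5.6 µM per compound / Signal: Fluo-8 fluorescence / Replicates: singlicate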
OX1R HTRF conf = confirmation of human orexin 1 receptor antagonists, HTRF format; shares compounds with OX1R antag-2; OX1R-expressing cells, HTRF antagonist assay; inhibition, % at 6.6 µM; 1,800 compounds, 49% hits; in the data active = inhibition above about 55%;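 also: CHO cells expressing OX1R stimulated with orexin A at about EC80; 0% = agonist challenge alone and 100% = reference antagonist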
CHO-K1 HTRF = signal in parental CHO-K1 cells, OX1R antagonist counter-screen; shares compounds with OX1R antag-2; 1,800 compounds, 48% hits; inhibition, % at 6.6 µM; HTRF counterscreen; in the data active = inhibition above about 17%;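 also: 0% = agonist challenge with vehicle and 100% = vehicle alone without agonist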
GalR3 antag conf = confirmation of human galanin receptor 3 antagonists; shares compounds with GalR3 antag; HEK293 GalR3 CNG cAMP biosensor, membrane potential fluorescence; galR3 fused to GalR1 carboxy tail; challenged with forskolin and galanin at EC90; inhibition, % at 3 µM; 1,600 compounds, 59% hits;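 active = inhibition above the primary screen's cutoff, the mean inhibition of all screened compounds plus 3 SD, cut at about 13% in these data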;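 also: 0% = forskolin plus galanin and 100% = forskolin alone with DMSO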
CNG parental = acts as nonspecific agonist in parental HEK-CNG cells. 1,600 compounds, 10% hits. activation, % at 3 µM. shares compounds with GalR3 antag. HEK293-CNG parental cells, cAMP membrane potential fluorescence; normalised: DMSO wells 0%, forskolin wells 100%; in the data active = activation above about 1.3%
An asterisk follows results filed as active; nt = no result given. Shown are actives, neighbours in structure and some others; about 3.1% of the full set was active somewhere.

SMILES	OX1R antag-1	GalR3 antag	GPR7 antagonist	OX1R antag-2	CHO parental Ca	OX1R HTRF conf	CHO-K1 HTRF	GalR3 antag conf	CNG parental
COCCCNC(=O)C[C@H]1C[C@@]2(C(=O)OC)C(=C[C@H](C(C)(C)C)O[C@@H]2C)N(CCC2=CCCCC2)C1=O	nt	-0.7	nt	nt	nt	nt	nt	nt	nt
O=C1c2ccc(Oc3cccc([N+](=O)[O-])c3)cc2C(=O)N1c1ccccn1	-8.5	-3.9	-2.2	14.8	-15.6	nt	nt	nt	nt
Cc1cc2c(ccc3c2no[n+]3[O-])nn1	-9.7	13.7*	-3.8	166.3*	-6.4	50.9	75.8*	13.2*	0.1
CCN(CC)c1ccc(C(=C2C=CC(=[N+](CC)CC)C=C2)c2ccccc2)cc1	nt	33.5*	nt	nt	nt	nt	nt	64.1*	1.4*
O=[N+]([O-])c1ccc(N/N=C2\CC3CC=CC23)c([N+](=O)[O-])c1 (stereo unspecified)	11.9	-1.6	-9.7	82.2*	22.9	25.8	19.4*	nt	nt
Cc1nc(-c2ccc(C(=O)Nc3cccc(Br)c3)cc2)cs1	10.8	98.0*	11.5	88.5*	-3.4	53.8	3.9	101.9*	-0.3
O=S(=O)(NCC1(N2CCOCC2)CCCCC1)c1ccc(F)c(F)c1F	-10.3	-0.8	nt	4.1	-7.7	nt	nt	nt	nt
COc1ccc(/C=C2\OC(=O)c3c(OC)cccc32)cc1OC	-16.8	61.7*	-6.4	78.5*	-17.0	66.0*	3.1	20.4*	0.4
OCCC#Cc1ccc(CN2CCN(C3CCCCC3)C(CCO)C2)cc1 (stereo unspecified)	-13.9	13.0*	-3.7	5.7	-1.9	nt	nt	0.3	0.1
CCN(CC)C(=O)OCCc1cc2ccccc2c(=O)o1	-12.0	nt	nt	4.2	-8.7	nt	nt	0.6	0.2
COc1ccccc1NS(=O)(=O)c1cccc(C(=O)N2CCCCCC2)c1	nt	-2.5	nt	nt	nt	nt	nt	nt	nt
Oc1ccc(N=Nc2ccc3c(c2)OCCO3)c(O)c1	-6.7	-3.4	-12.4	14.2	6.3	nt	nt	nt	nt
CCOc1ccccc1N(CC(=O)NCCSc1ccccn1)S(=O)(=O)c1ccccc1	15.7	-11.9	2.2	79.9*	-37.1	77.3*	8.0	nt	nt
COc1ccccc1C(=O)N(Cc1ccc(Cl)cc1)C1CCS(=O)(=O)C1 (stereo unspecified)	-11.0	-5.2	-3.9	-3.9	-18.9	nt	nt	nt	nt
O=C(Nc1ccc(Cl)cc1)c1ccc2snnc2c1	1.2	nt	6.9	15.7	10.4	nt	nt	nt	nt
COc1cccc(NC(=O)N(Cc2ccco2)C(C)c2cccs2)c1 (stereo unspecified)	-12.1	-4.0	-0.9	11.4	-13.6	nt	nt	nt	nt
FC(F)(F)c1cnc(N2CCCN(C(=S)Nc3ccccc3)CC2)c(Cl)c1	-10.2	40.1*	14.7	6.6	-5.3	nt	nt	79.8*	-0.5
COc1cccc(NC(=O)CN(C)C(=O)c2c(-c3ccccc3)noc2C)c1	-2.3	-4.0	1.1	9.4	6.0	nt	nt	nt	nt
CCc1cccc(NC(=O)CN(C)S(=O)(=O)c2cccs2)c1	-12.7	14.1*	-0.6	7.2	-1.9	nt	nt	12.0	-0.3
Cc1cccc(NC(=O)CNC(=O)[C@H]2O[C@@H](n3cnc4c(N)ncnc43)[C@H](O)[C@@H]2O)c1C	nt	-5.1	nt	nt	nt	nt	nt	nt	nt
O=C1c2cc([N+](=O)[O-])cc3cc([N+](=O)[O-])cc(c23)C(=O)N1c1ccccn1	-25.1	nt	-5.2	82.2*	-6.6	73.3*	113.7*	-2.3	0.6
CCN(CC)C(=O)CSc1nnc2nnc3cc(C)ccc3n12	-19.1	0.7	17.3	90.7*	-20.9	60.1*	102.9*	nt	nt
COCC(COS(N)(=O)=O)Cc1ccccc1 (stereo unspecified)	-16.0	nt	-3.1	13.1	-8.6	nt	nt	-2.7	0.2
O=c1[nH]c2cc(NCCO)c([N+](=O)[O-])cc2[nH]1	-3.0	20.9*	-11.5	166.4*	-0.5	66.2*	87.7*	33.0*	2.8*
Cc1cc(S(=O)(=O)N2CCOCC2)ccc1OCC(=O)Nc1ccc(F)cc1F	0.6	4.4	-15.2	4.6	7.9	nt	nt	nt	nt
CC(=O)Nc1ccc2c(c1)c1ccccc1n2C(C)=O	-0.5	-2.2	4.9	77.5*	-12.3	71.3*	14.2	nt	nt
